# Experimental data as given in ChEMBL document CHEMBL5131497, “Design, Synthesis, and Characterization of TNP-2198, a Dual-Targeted Rifamycin-Nitroimidazole Conjugate with Potent Activity against Microaerophilic and Anaerobic Bacterial Pathogens” (J Med Chem, 2022).
# Tests used:
# Assay type in all cases: functional
# Helicobacter pylori [1] = test: Antibacterial activity against Helicobacter pylori infected in C57/BL6 mouse assessed as bacterial load in stomach at 10 mg/kg administered twice daily via oral gavage starting from 7 days post inoculation and administered for 7 days (reference value: 5.25 log10CFU); conditions: time 7 day
# Bacteroides fragilis = test: Antibacterial activity against metronidazole-resistant Bacteroides fragilis MMX 3387
# [2] = test system: Bacteroides thetaiotaomicron; test: Antibacterial activity against metronidazole-resistant Bacteroides thetaiotaomicron MMX 3409
# Campylobacter gracilis = test: Antibacterial activity against Bacteroides gracilis ATCC 33236 MMX 1270
# Bacteroides uniformis = test: Antibacterial activity against Bacteroides uniformis MMX 1277
# Phocaeicola vulgatus = test: Antibacterial activity against Bacteroides vulgatus MMX 8348
# Clostridioides difficile [3] = test: Antibacterial activity against rifampicin-resistant Clostridium difficile MMX 3587
# Peptostreptococcus sp. = test: Antibacterial activity against Peptostreptococcus magnus ATCC 14956
# Prevotella disiens [4] = test: Antibacterial activity against Prevotella disiens MMX 3457
# Staphylococcus aureus = test: Antibacterial activity against Staphylococcus aureus ATCC 29213
# Clostridioides difficile [5] = test: Antibacterial activity against Clostridioides difficile ATCC 9689
# Helicobacter pylori [6] = test: Antibacterial activity against Helicobacter pylori ATCC 700392
# Procedure, shortened: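 Agar dilution per CLSI. Wild-type H. pylori ATCC 700392 (CB1531). Drugs prepared from 100× stocks as 2-fold dilutions in Mueller–Hinton agar with aged (≥2 weeks) sheep blood (5% v/v). Combinations were at 1:1 molar ratio. MIC read after 5 days at 35 °C under microaerobic atmosphere from a campylobacter gas-generating system.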
# Helicobacter pylori [7] = test: Antibacterial activity against metronidazole-resistant Helicobacter pylori CB1573 harboring rdxAR16S mutant at 1:1 compound to metronidazole molar ratio measured after 5 days in presence of metronidazole by agar dilution method; conditions: CB1573, 120 h, time 5 day
# Procedure, shortened: (§1)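 Agar dilution per CLSI. Wild-type ATCC 700392 (CB1531) and its derivatives carry defined resistance determinants. Drugs, alone or in 1:1 molar mixtures, were diluted 2-fold from 100× stocks into Mueller–Hinton agar with aged (≥2 weeks) sheep blood (5% v/v). MIC read after 5 days at 35 °C under microaerobic conditions from a campylobacter gas-generating system.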
# Helicobacter pylori [8] = test: Antibacterial activity against rifampicin-resistant Helicobacter pylori CB1903 harboring rpoBD530V mutant measured after 5 days by agar dilution method; conditions: CB1903, 120 h, time 5 day; procedure, shortened: as §1
# Helicobacter pylori [9] = test: Antibacterial activity against rifampicin-resistant Helicobacter pylori CB1902 harboring rpoBV149F mutant measured after 5 days by agar dilution method; conditions: CB1902, 120 h, time 5 day; procedure, shortened: as §1
# Helicobacter pylori [10] = test: Antibacterial activity against rifampicin-resistant Helicobacter pylori CB1902 harboring rpoBV149F mutant at 1:1 compound to metronidazole molar ratio measured after 5 days in presence of metronidazole by agar dilution method; conditions: CB1902, 120 h, time 5 day; procedure, shortened: as §1
# Helicobacter pylori [11] = test: Antibacterial activity against rifampicin-resistant Helicobacter pylori CB1903 harboring rpoBD530V mutant at 1:1 compound to metronidazole molar ratio measured after 5 days in presence of metronidazole by agar dilution method; conditions: CB1903, 120 h, time 5 day; procedure, shortened: as §1
# Helicobacter pylori [12] = test: Antibacterial activity against rifampicin-resistant Helicobacter pylori CB1614 harboring rpoBL525I/D530N mutant measured after 5 days by agar dilution method; conditions: CB1614, 120 h, time 5 day; procedure, shortened: as §1
# Helicobacter pylori [13] = test: Antibacterial activity against rifampicin-resistant Helicobacter pylori CB1614 harboring rpoBL525I/D530N at 1:1 compound to metronidazole molar ratio measured after 5 days in presence of metronidazole by agar dilution method; conditions: CB1614, 120 h, time 5 day; procedure, shortened: as §1
# Helicobacter pylori [14] = test: Antibacterial activity against metronidazole/rifampicin-resistant Helicobacter pylori CB1771 harboring rpoBL525I/D530N/rdxAE75stop mutant measured after 5 days by agar dilution method; conditions: CB1771, 120 h, time 5 day; procedure, shortened: as §1
# Helicobacter pylori [15] = test: Antibacterial activity against metronidazole/rifampicin-resistant Helicobacter pylori CB1771 harboring rpoBL525I/D530N/rdxAE75stop mutant at 1:1 compound to metronidazole molar ratio measured after 5 days in presence of metronidazole by agar dilution method; conditions: CB1771, 120 h, time 5 day; procedure, shortened: as §1
# Helicobacter pylori [16] = test: Antibacterial activity against metronidazole/rifampicin-resistant Helicobacter pylori CB1893 harboring rpoBL525I/D530N/rdxAR16S mutant measured after 5 days by agar dilution method; conditions: CB1893, 120 h, time 5 day; procedure, shortened: as §1
# Helicobacter pylori [17] = test: Antibacterial activity against metronidazole/rifampicin-resistant Helicobacter pylori CB1893 harboring rpoBL525I/D530N/rdxAR16S mutant at 1:1 compound to metronidazole molar ratio measured after 5 days in presence of metronidazole by agar dilution method; conditions: CB1893, 120 h, time 5 day; procedure, shortened: as §1
# Actinomyces naeslundii = test: Antibacterial activity against Actinomyces naeslundii ATCC 1210
# Clostridioides difficile [18] = test: Antibacterial activity against Clostridioides difficile clinical isolate China
# Helicobacter pylori [19] = test: Antibacterial activity against Helicobacter pylori clinical isolate USA
# Helicobacter pylori [20] = test: Antibacterial activity against Helicobacter pylori clinical isolate China
# Clostridioides difficile [21] = test: Antibacterial activity against rifampicin-resistant Clostridioides difficile harboring rpoBQ489K mutant
# Helicobacter pylori [22] = test: Antibacterial activity against Helicobacter pylori ATCC 700392 at 1:1 compound to metronidazole molar ratio measured after 5 days in presence of metronidazole by agar dilution method; conditions: ATCC 700392, 120 h, time 5 day; procedure, shortened: as §1
# Helicobacter pylori [23] = test: Antibacterial activity against metronidazole-resistant Helicobacter pylori CB1573 harboring rdxAR16S mutant measured after 5 days by agar dilution method; conditions: CB1573, 120 h, time 5 day; procedure, shortened: as §1
# Clostridioides difficile [24] = test: Antibacterial activity against rifampicin-resistant Clostridioides difficile CB1934 harboring rpoBQ489K mutant measured after 3 days; conditions: CB1934, 72 h, time 3 day
# Clostridioides difficile [25] = test: Antibacterial activity against rifampicin-resistant Clostridioides difficile CB1934 harboring rpoBQ489K mutant at 1:1 compound to metronidazole molar ratio measured after 3 days in presence of metronidazole; conditions: CB1934, 72 h, time 3 day
# Clostridioides difficile [26] = test: Antibacterial activity against fluoroquinolone-resistant Clostridioides difficile CB1939 at 1:1 compound to metronidazole molar ratio measured after 3 days in presence of metronidazole; conditions: CB1939, 72 h, time 3 day
# Clostridioides difficile [27] = test: Antibacterial activity against fluoroquinolone-resistant Clostridioides difficile CB1941 harboring gyrAD71Y/T82A mutant measured after 3 days; conditions: CB1941, 72 h, time 3 day
# Clostridioides difficile [28] = test: Antibacterial activity against fluoroquinolone-resistant Clostridioides difficile CB1941 harboring gyrAD71Y/T82A mutant at 1:1 compound to metronidazole molar ratio measured after 3 days in presence of metronidazole; conditions: CB1941, 72 h, time 3 day
# Clostridioides difficile [29] = test: Antibacterial activity against rifampicin/fluoroquinolone-resistant Clostridioides difficile CB1940 harboring rpoBQ489K/gyrAA118S mutant measured after 3 days; conditions: CB1940, 72 h, time 3 day
# Clostridioides difficile [30] = test: Antibacterial activity against rifampicin/fluoroquinolone-resistant Clostridioides difficile CB1940 harboring rpoBQ489K/gyrAA118S mutant at 1:1 compound to metronidazole molar ratio measured after 3 days in presence of metronidazole; conditions: CB1940, 72 h, time 3 day
# Clostridioides difficile [31] = test: Antibacterial activity against rifampicin/fluoroquinolone-resistant Clostridioides difficile CB1942 harboring rpoBQ489K/gyrAD71Y/T82A mutant measured after 3 days; conditions: CB1942, 72 h, time 3 day
# Clostridioides difficile [32] = test: Antibacterial activity against rifampicin/fluoroquinolone-resistant Clostridioides difficile CB1942 harboring rpoBQ489K/gyrAD71Y/T82A mutant at 1:1 compound to metronidazole molar ratio measured after 3 days in presence of metronidazole; conditions: CB1942, 72 h, time 3 day
# Bifidobacterium longum = test: Antibacterial activity against Bifidobacterium longum ATCC 15707
# Fusobacterium nucleatum = test: Antibacterial activity against Fusobacterium nucleatum ATCC 25586
# Gardnerella vaginalis [33] = test: Antibacterial activity against Gardnerella vaginalis ATCC 14018
# Gardnerella vaginalis [34] = test: Antibacterial activity against Gardnerella vaginalis ATCC 49145
# [35] = test system: Porphyromonas asaccharolytica; test: Antibacterial activity against metronidazole-resistant Prevotella asaccharolytica MMX 3552
# Prevotella bivia = test: Antibacterial activity against Prevotella bivia ATCC 29303/MMX 5718
# Prevotella disiens [36] = test: Antibacterial activity against Prevotella disiens MMX 3446
# Prevotella intermedia = test: Antibacterial activity against Prevotella intermedia ATCC 25611 MMX 3002
# Veillonella parvula = test: Antibacterial activity against Veillonella parvula ATCC 17745 MMX 1272
# Clostridioides difficile [37] = test: Antibacterial activity against Clostridioides difficile BAA 1382
structure (smiles),measurement,setting,value
CC[C@H]1OC(=O)[C@H](C)[C@@H](O[C@H]2C[C@@](C)(OC)[C@@H](O)[C@H](C)O2)[C@H](C)[C@@H](O[C@@H]2O[C@H](C)C[C@H](N(C)C)[C@H]2O)[C@](C)(OC)C[C@@H](C)C(=O)[C@H](C)[C@@H](O)[C@]1(C)O [CLARITHROMYCIN],Activity,Helicobacter pylori [1],2.85 log10CFU
CCC[C@@H]1C[C@@H](C(=O)N[C@@H]([C@H]2O[C@H](SC)[C@H](O)[C@@H](O)[C@H]2O)[C@H](C)Cl)N(C)C1 [CLINDAMYCIN],MIC,Bacteroides fragilis,2 µg/mL
same,MIC,[2],> 64 µg/mL
same,MIC,Campylobacter gracilis,0.06 µg/mL
same,MIC,Bacteroides uniformis,0.25 µg/mL
same,MIC,Phocaeicola vulgatus,0.25 µg/mL
same,MIC,Clostridioides difficile [3],8 µg/mL
same,MIC,Peptostreptococcus sp.,1 µg/mL
same,MIC,Prevotella disiens [4],0.25 µg/mL
CO[C@H]1/C=C/O[C@@]2(C)Oc3c(C)c(O)c4c(c3C2=O)C2=NC3(CCN(CC(C)C)CC3)NC2=C(NC(=O)/C(C)=C\C=C\[C@H](C)[C@H](O)[C@@H](C)[C@@H](O)[C@@H](C)[C@H](OC(C)=O)[C@@H]1C)C4=O [RIFABUTIN],MIC,Staphylococcus aureus,0.03 µg/mL
same,MIC,Clostridioides difficile [5],0.1 ng/mL
same,MIC,Helicobacter pylori [6],1 ng/mL
same,MIC,Helicobacter pylori [7],≤ 0.002 µg/mL
same,MIC,Helicobacter pylori [8],16 µg/mL
same,MIC,Helicobacter pylori [9],16 µg/mL
same,MIC,Helicobacter pylori [10],2 µg/mL
same,MIC,Helicobacter pylori [11],1 µg/mL
same,MIC,Helicobacter pylori [12],16 µg/mL
same,MIC,Helicobacter pylori [13],2 µg/mL
same,MIC,Helicobacter pylori [14],16 µg/mL
same,MIC,Helicobacter pylori [15],16 µg/mL
same,MIC,Helicobacter pylori [16],16 µg/mL
same,MIC,Helicobacter pylori [17],16 µg/mL
CO[C@H]1/C=C/O[C@@]2(C)Oc3c(C)c(O)c4c(O)c(c(/C=N/N5CCN(C)CC5)c(O)c4c3C2=O)NC(=O)/C(C)=C\C=C\[C@H](C)[C@H](O)[C@@H](C)[C@@H](O)[C@@H](C)[C@H](OC(C)=O)[C@@H]1C [RIFAMPIN],MIC,Actinomyces naeslundii,0.03 µg/mL
same,MIC,Clostridioides difficile [18],0.06 µg/mL
same,MIC90,Clostridioides difficile [18],≥ 128 µg/mL
same,MIC,Helicobacter pylori [19],≥ 7 ng/mL
same,MIC,Helicobacter pylori [20],≤ 0.06 µg/mL
same,MIC90,Helicobacter pylori [20],0.5 µg/mL
same,MIC,Staphylococcus aureus,0.008 µg/mL
same,MIC,Clostridioides difficile [5],1 ng/mL
same,MIC,Clostridioides difficile [21],0.25 µg/mL
same,MIC,Helicobacter pylori [22],0.5 µg/mL
same,MIC,Helicobacter pylori [23],0.5 µg/mL
same,MIC,Helicobacter pylori [7],0.25 µg/mL
same,MIC,Helicobacter pylori [8],> 32 µg/mL
same,MIC,Helicobacter pylori [10],8 µg/mL
same,MIC,Helicobacter pylori [11],16 µg/mL
same,MIC,Helicobacter pylori [13],8 µg/mL
same,MIC,Clostridioides difficile [24],> 32 µg/mL
same,MIC,Clostridioides difficile [25],2 µg/mL
same,MIC,Clostridioides difficile [26],≤ 0.03 µg/mL
same,MIC,Clostridioides difficile [27],≤ 0.03 µg/mL
same,MIC,Clostridioides difficile [28],≤ 0.03 µg/mL
same,MIC,Clostridioides difficile [29],> 32 µg/mL
same,MIC,Clostridioides difficile [30],2 µg/mL
same,MIC,Clostridioides difficile [31],> 32 µg/mL
same,MIC,Clostridioides difficile [32],2 µg/mL
same,MIC,[2],0.5 µg/mL
same,MIC,Bacteroides uniformis,0.5 µg/mL
same,MIC,Bifidobacterium longum,0.5 µg/mL
same,MIC,Fusobacterium nucleatum,0.5 µg/mL
same,MIC,Gardnerella vaginalis [33],0.5 µg/mL
same,MIC,Gardnerella vaginalis [34],0.5 µg/mL
same,MIC,Peptostreptococcus sp.,1 µg/mL
same,MIC,[35],4 ng/mL
same,MIC,Prevotella bivia,0.5 µg/mL
same,MIC,Prevotella disiens [4],0.5 µg/mL
same,MIC,Prevotella disiens [36],0.12 µg/mL
same,MIC,Prevotella intermedia,0.12 µg/mL
same,MIC,Veillonella parvula,4 µg/mL
same,MIC,Clostridioides difficile [37],1 ng/mL
